Measured values as given in ChEMBL document CHEMBL1144767, “Characterization of chemical libraries for luciferase inhibitory activity” (J Med Chem, 2008).
Activity calls are given as the source filed them. The rule behind the calls is not given here.

Assays:
[1] = target: T1, Luciferin 4-monooxygenase (Photuris pensylvanica, UniProt Q27757); experiment: (§1) Inhibition of luciferase Photuris pennsylvanica by Promega Kinase-Glo assay
T1 sequence (Q27757 whole entry): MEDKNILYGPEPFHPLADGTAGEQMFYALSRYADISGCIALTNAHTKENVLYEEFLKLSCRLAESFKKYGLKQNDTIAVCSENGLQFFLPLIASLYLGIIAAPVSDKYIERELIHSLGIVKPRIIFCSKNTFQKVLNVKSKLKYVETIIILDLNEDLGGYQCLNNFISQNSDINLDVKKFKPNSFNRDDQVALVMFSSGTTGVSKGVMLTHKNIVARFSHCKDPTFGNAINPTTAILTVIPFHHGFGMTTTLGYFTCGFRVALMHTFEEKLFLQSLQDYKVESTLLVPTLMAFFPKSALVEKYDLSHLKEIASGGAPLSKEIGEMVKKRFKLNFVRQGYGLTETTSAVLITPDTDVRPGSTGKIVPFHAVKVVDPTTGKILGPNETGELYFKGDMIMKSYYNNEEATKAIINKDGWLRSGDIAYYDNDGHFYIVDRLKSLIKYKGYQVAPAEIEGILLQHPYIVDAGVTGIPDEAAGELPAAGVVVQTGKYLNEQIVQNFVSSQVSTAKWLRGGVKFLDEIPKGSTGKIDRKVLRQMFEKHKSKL
How it was run: (§2)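 Detection by 2 µL of EasyLite or Kinase-Glo reagent (Kinase-Glo containing P. pennsylvanica luciferase). 1536-well luminescence. 16 two-fold concentrations, duplicate wells, repeated on two or three days.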

[2] = Inhibition of Renilla reniformis luciferase
[3] = target: T2, Luciferin 4-monooxygenase (Photinus pyralis, UniProt P08659); experiment: (§3) Inhibition of Photinus pyralis luciferase by Steady-Glo reporter gene assay
How it was run: (§4)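 5 nM purified P. pyralis luciferase in SteadyGlo or BrightGlo reporter-gene reagent; no extra ATP or D-luciferin added. 1536-well luminescence. Curves from 16 two-fold concentrations in duplicate, repeated on two or three separate days.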

[4] = target: T2, Luciferin 4-monooxygenase; experiment: Inhibition of Photinus pyralis luciferase by PK-Light assay
[5] = target: T2, Luciferin 4-monooxygenase; experiment: (§5) Inhibition of Photinus pyralis luciferase by BrightGlo reporter gene assay; how it was run: as §4
[6] = target: T2, Luciferin 4-monooxygenase; experiment: Inhibition of Photinus pyralis luciferase by Easy lite assay; how it was run: as §2
[7] = target: T2, Luciferin 4-monooxygenase; experiment: Inhibition of Photinus pyralis luciferase
[8] = target: T3, Luciferin 4-monooxygenase (Photuris pensylvanica) (UniProt Q27757); experiment: as §1; how it was run: as §2
T3 sequence (whole entry): T1 sequence (Q27757 whole entry)

[9] = target: Luciferin 4-monooxygenase (Photinus pyralis) (UniProt P08659); experiment: Inhibition of Photinus pyralis luciferase at 3 uM
[10] = target: T3, Luciferin 4-monooxygenase (Photuris pensylvanica); experiment: Inhibition of Photuris pennsylvanica luciferase at 57 uM by Promega Kinase-Glo assay
[11] = target: Luciferin 4-monooxygenase (Photinus pyralis) (UniProt P08659); experiment: as §3; how it was run: as §4
[12] = target: Luciferin 4-monooxygenase (Photinus pyralis) (UniProt P08659); experiment: as §5; how it was run: as §4
[13] = target: Luciferin 4-monooxygenase (Photinus pyralis) (UniProt P08659); experiment: Inhibition of Photinus pyralis luciferase at 0.04 uM
[14] = target: Luciferin 4-monooxygenase (Photinus pyralis) (UniProt P08659); experiment: Inhibition of Photinus pyralis luciferase at 1 uM

T2 sequence (P08659 whole entry): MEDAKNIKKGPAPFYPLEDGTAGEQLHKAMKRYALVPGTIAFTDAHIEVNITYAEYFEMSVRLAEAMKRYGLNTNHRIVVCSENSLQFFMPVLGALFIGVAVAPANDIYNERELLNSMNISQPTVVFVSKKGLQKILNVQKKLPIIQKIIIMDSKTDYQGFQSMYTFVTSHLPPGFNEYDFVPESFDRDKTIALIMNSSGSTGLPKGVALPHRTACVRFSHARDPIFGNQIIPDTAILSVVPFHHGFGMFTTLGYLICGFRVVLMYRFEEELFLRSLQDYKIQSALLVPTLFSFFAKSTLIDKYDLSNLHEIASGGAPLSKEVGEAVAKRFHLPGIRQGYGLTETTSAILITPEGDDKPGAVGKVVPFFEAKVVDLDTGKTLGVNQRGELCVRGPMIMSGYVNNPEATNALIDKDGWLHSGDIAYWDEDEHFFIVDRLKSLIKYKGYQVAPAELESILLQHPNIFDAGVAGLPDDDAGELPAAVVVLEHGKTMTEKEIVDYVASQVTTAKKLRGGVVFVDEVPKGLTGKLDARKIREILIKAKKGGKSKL
Luciferin 4-monooxygenase (Photinus pyralis), sequence (P08659 whole entry): as above

Row | SMILES | IC50 [1] | IC50 [2] | IC50 [3] | IC50 [4] | IC50 [5] | IC50 [6] | IC50 [7] | Activity [8] | inhibition [9] | Activity [10] | Activity [11] | Activity [12] | inhibition [13] | inhibition [14]
1 | c1ccc(-c2noc(-c3ccc4ccccc4c3)n2)nc1 | 11300 nM | 25000 nM | 200 nM | 220 nM | 200 nM | 220 nM | 100 nM |  |  |  |  |  |  | 
2 | CN(C)c1ccc(/C=C2\C(=O)Nc3ccccc32)cc1 |  | 19000 nM |  |  |  |  |  | inactive |  |  |  |  |  | 
3 | COc1ccc(-c2cc3ccc(OCc4nn[nH]n4)cc3oc2=O)cc1 |  |  | 10000 nM | 5400 nM | 13300 nM | 3200 nM | 1100 nM | inactive | 100% |  |  |  |  | 
4 | CCOc1ccc(NC(=O)c2ccccc2OC)cc1 |  |  | > 50000 nM | 2800 nM | 8300 nM | 1500 nM | 600 nM | inactive |  |  |  |  |  | 
5 | c1ccc(-c2noc(-c3ccc4ccccc4c3)n2)cc1 |  |  | 1400 nM | 1600 nM | 2600 nM | 2100 nM | 400 nM | inactive |  |  |  |  |  | 
6 | CCOc1ccc2nc(NC(=O)c3ccoc3C)sc2c1 | 3800 nM |  | 3600 nM | 4200 nM | 4000 nM | 5700 nM | 650 nM |  |  |  |  |  |  | 
7 | CN(C)c1ccc(N/C=C\C(=O)c2ccccc2)cc1 | 3200 nM | 11000 nM | 600 nM | 600 nM | 700 nM | 400 nM | 210 nM |  |  |  |  |  |  | 
8 | CCOc1ccc2nc(NC(=O)Nc3cccs3)sc2c1 |  |  | 12000 nM | 1450 nM | 11300 nM | 2100 nM | 600 nM | inactive |  |  |  |  |  | 
9 | Cc1ccc(C(=O)Nc2nc3ccc(S(C)(=O)=O)cc3s2)s1 |  |  | 10000 nM | 5400 nM | 13300 nM | 3200 nM | 1100 nM | inactive |  | inactive |  |  |  | 
10 | CN1CCN(C(=O)COc2ccc(-c3nc4ccccc4s3)cc2)CC1 |  |  | 1000 nM | 900 nM | 6500 nM | 400 nM | 300 nM | inactive |  |  |  |  |  | 
11 | O=C(N/N=C/c1ccccc1O)c1ccccc1O |  |  | 20000 nM | 2500 nM | 2600 nM | 3600 nM | 800 nM | inactive |  |  |  |  |  | 
12 | O=c1cc(-c2ccccc2O)oc2ccc3ccccc3c12 | 14000 nM |  | 60 nM | 700 nM | 90 nM | 200 nM | 50 nM |  |  |  |  |  |  | 
13 | Cc1ccc(-c2nc(-c3ccccn3)no2)cc1Cl | 22000 nM |  | 1600 nM | 2100 nM | 1400 nM | 800 nM | 220 nM |  |  |  |  |  |  | 
14 | COc1ccc(C(=O)Nc2ccc(C)cn2)c(OC)c1 | 14200 nM |  | 500 nM | 250 nM | 200 nM | 280 nM | 80 nM |  |  |  |  |  |  | 
15 | CCOc1ccc(-c2cc(C(=O)N3CCC4(CC3)OCCO4)c3ccccc3n2)cc1 | > 50000 nM | 11000 nM |  | 1400 nM |  | 1000 nM | 700 nM |  |  |  | inactive | inactive |  | 
16 | CCOc1ccc(-c2cc(C(=O)N3CCN(C)CC3)c3ccccc3n2)cc1 | > 50000 nM | > 25000 nM |  | 2400 nM |  | 1100 nM | 1300 nM |  |  |  | inactive | inactive |  | 
17 | CC(C)(C)C(=O)Nc1ccc(NC(=O)c2cccc(O)c2)nc1 | > 30000 nM |  | 800 nM | 5000 nM | 7200 nM | 800 nM | 700 nM |  |  |  |  |  |  | 
18 | Clc1cccc(/C=N\C=N\c2cccc(Cl)c2)c1 |  | > 50000 nM |  | 7800 nM |  | 11400 nM | 4500 nM | inactive |  |  | inactive | inactive |  | 
19 | Clc1cccc(-c2nc(-c3ccccn3)no2)c1 | 7400 nM | > 50000 nM | 1500 nM | 2100 nM | 1200 nM | 700 nM | 500 nM |  |  |  |  |  |  | 
20 | Cc1cccc(/C=C/c2ccccc2)n1 | > 50000 nM |  | > 100000 nM | 17000 nM | 24000 nM | 11000 nM | 4300 nM |  |  |  |  |  |  | 
21 | O=C(/C=C\Nc1ccc(F)cc1)c1ccco1 | 14200 nM |  | 4000 nM | 3600 nM | 3600 nM | 1100 nM | 1000 nM |  |  |  |  |  |  | 

Row | SMILES | IC50 [1] | IC50 [2] | IC50 [3] | IC50 [4] | IC50 [5] | IC50 [6] | IC50 [7] | Activity [8] | inhibition [9] | Activity [10] | Activity [11] | Activity [12] | inhibition [13] | inhibition [14]
22 | Cc1ccc(-c2cc(C(=O)N3CCN(c4ncccn4)CC3)c3ccccc3n2)cc1 |  | > 25000 nM |  |  |  |  |  |  |  |  | inactive | inactive |  | 
23 | C[C@@H](C(=O)O)c1ccc(N2Cc3ccccc3C2=O)cc1 [(R)-INDOPROFEN] | > 50000 nM |  | 10000 nM | 4700 nM | 5300 nM | 3600 nM | 200 nM |  |  |  |  |  |  | 
24 | Clc1ccc(-c2nc(-c3ccccn3)no2)cc1Cl | 19000 nM |  | 3300 nM | 4100 nM | 3900 nM | 1900 nM | 840 nM |  |  |  |  |  |  | 
25 | COc1ccc(C(=O)NC(=O)Nc2cc(C)ccn2)cc1 | 6900 nM |  | 1200 nM | 980 nM | 1000 nM | 370 nM | 410 nM |  |  |  |  |  |  | 
26 | O=C(/C=C\Nc1ccccn1)c1ccc(Cl)cc1 |  |  | 500 nM | 4100 nM | 1200 nM | 4700 nM | 2000 nM | inactive |  |  |  |  |  | 
27 | Cc1ccc(-c2noc(-c3ccccc3Br)n2)cc1 |  |  | 11000 nM | 3300 nM | 12000 nM | 2300 nM | 1000 nM | inactive |  |  |  |  |  | 
28 | CCN(CC)c1ccc2cc(-c3nc4ccccc4[nH]3)c(=O)oc2c1 | 16000 nM | 5300 nM | 120 nM | 380 nM | 400 nM | 14000 nM | 240 nM |  |  |  |  |  | 100% | 
29 | CS(=O)(=O)c1ccc2nc(NC(=O)c3cccs3)sc2c1 | 9500 nM |  | 2500 nM | 6100 nM | 3200 nM | 1300 nM | 1100 nM |  |  |  |  |  |  | 
30 | Brc1ccc(-c2nc(-c3ccccn3)no2)o1 | 12000 nM |  | 2600 nM | 13000 nM | 12000 nM | 5100 nM | 3200 nM |  |  |  |  |  |  | 
31 | CCN(CC)c1ccc2cc(-c3nc4ccccc4n3C)c(=O)oc2c1 |  |  |  |  |  |  |  |  |  |  |  |  |  | 28%
32 | Cc1ccc(C(=O)Cn2c3c(sc2=N)CCCC3)cc1 |  |  | 2800 nM | 1100 nM | 600 nM | 1800 nM | 320 nM | inactive |  |  |  |  |  | 
33 | COc1ccc2nc(NC(=O)c3ccoc3C)sc2c1 | 3600 nM |  | 10300 nM | 2100 nM | 5900 nM | 4500 nM | 1200 nM |  |  |  |  |  |  | 
34 | O=C(/C=C\Nc1ccccc1Br)c1ccccn1 | 10000 nM | > 50000 nM | 200 nM | 170 nM | 80 nM | 170 nM | 80 nM |  |  |  |  |  |  | 
35 | O=c1c2ccccc2cnn1-c1nc2ccccc2s1 | 5100 nM |  | 600 nM | 200 nM | 700 nM | 150 nM | 300 nM |  |  |  |  |  |  | 
36 | COc1cccc(-c2cc(=O)c3ccccc3o2)c1N |  |  | > 100000 nM | 6400 nM | 60000 nM | 11000 nM | 6200 nM | inactive |  |  |  |  |  | 
37 | CCOc1ccc(-c2cc(C(=O)N3CCN(c4ccccn4)CC3)c3ccccc3n2)cc1 |  | 11000 nM |  |  |  |  |  |  |  |  | inactive | inactive |  | 
38 | Cc1ccc2nc(NC(=O)c3cccs3)sc2c1 | > 50000 nM |  | 6900 nM | 1400 nM | 6700 nM | 1700 nM | 500 nM |  |  |  |  |  |  | 
39 | Cc1cccc(C#Cc2ccccc2)n1 |  |  | > 100000 nM | 6600 nM | 30000 nM | 7400 nM | 4700 nM | inactive |  |  |  |  |  | 
40 | O=C(/C=C\Nc1cccc(F)c1)c1ccc2c(c1)OCO2 | > 50000 nM |  | 900 nM | 1200 nM | 1900 nM | 1200 nM | 300 nM |  |  |  |  |  |  | 
41 | CCOC(=O)N1CCN(C(=O)c2cc(-c3ccc(OCC)cc3)nc3ccccc23)CC1 | > 50000 nM | 20000 nM |  | 1400 nM |  | 1000 nM | 900 nM |  |  |  | inactive | inactive |  | 
42 | Cc1ccc(-c2nc(-c3ccccc3)no2)c(Cl)c1 | 10500 nM |  | 160 nM | 500 nM | 300 nM | 400 nM | 150 nM |  |  |  |  |  |  | 
